Screening results as filed in PubChem.
Rows were chosen to be rich in hits. Some 2.8% of all compounds tested hit in one or more screens of this group.
EP2 mod – modulates human prostaglandin E2 receptor EP2 signaling | EP2-expressing cells, cAMP HTRF FRET, PGE2 co-stimulation | induction, % at 25 µM | actives 0.83% (n = 260,000) | P43116 | AID 940;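 active = compounds whose cAMP rise, as percent of the full-agonist control response, exceeds 60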;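 note: rat C6 glioma line stably carrying human EP2 under a CMV promoter; the protocol text gives 20 µM as final concentration; 100% = response of wells given 1 µM PGE2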
Target sequence (P43116 whole entry, looked up): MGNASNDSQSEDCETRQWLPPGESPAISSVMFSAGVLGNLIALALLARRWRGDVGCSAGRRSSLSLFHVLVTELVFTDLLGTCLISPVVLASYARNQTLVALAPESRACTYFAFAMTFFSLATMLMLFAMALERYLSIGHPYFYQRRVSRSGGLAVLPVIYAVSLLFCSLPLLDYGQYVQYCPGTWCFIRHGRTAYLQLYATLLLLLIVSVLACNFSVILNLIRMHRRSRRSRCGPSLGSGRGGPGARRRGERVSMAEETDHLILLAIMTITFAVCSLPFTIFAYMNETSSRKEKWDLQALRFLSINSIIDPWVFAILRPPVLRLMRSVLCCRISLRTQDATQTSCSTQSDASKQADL
NPY2 pot ag – potentiates or activates human NPY-Y2 receptor; P49146; cells expressing NPY-Y2, potentiator/agonist read-out; activation, % at 3.6 µM; actives 0.45% (n = 220,000); in the data active = activation above about 27%;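 note: cells stimulated with NPY near EC25 plus isoproterenol at EC100; 0% = vehicle plus submaximal agonist and 100% = vehicle plus saturating agonist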
Target sequence (P49146 whole entry, looked up): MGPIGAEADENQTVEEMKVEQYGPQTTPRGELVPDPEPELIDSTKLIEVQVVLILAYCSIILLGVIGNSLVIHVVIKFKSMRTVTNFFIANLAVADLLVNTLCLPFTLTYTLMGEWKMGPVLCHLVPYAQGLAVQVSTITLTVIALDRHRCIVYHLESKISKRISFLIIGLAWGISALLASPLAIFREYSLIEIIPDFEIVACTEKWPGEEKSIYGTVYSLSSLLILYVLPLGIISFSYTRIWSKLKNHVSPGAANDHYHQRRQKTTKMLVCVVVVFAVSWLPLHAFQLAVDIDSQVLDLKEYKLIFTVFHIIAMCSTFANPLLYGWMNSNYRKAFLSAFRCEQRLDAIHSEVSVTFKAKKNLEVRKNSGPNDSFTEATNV
NPY-Y1 antag – antagonists of human neuropeptide Y receptor Y1 | HEK293-CNG Y1 cells, membrane potential fluorescence; NPY at EC95, then isoproterenol | inhibition, % at 3.6 µM | AID 1040 | P25929 | actives 1% (n = 200,000);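 active = inhibition above the campaign mean inhibition of all tested compounds plus 3 SD, cut at about 20% in these data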;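 note: 0% = DMSO wells given NPY plus isoproterenol and 100% = isoproterenol alone without NPY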
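Material: HEK293 cells with Y1 receptor plus CNG channel; times: compound incubation 1 h at room temperature, readout 45 min post-stimulation; signal: fluorescence, membrane potential probe; read-out basis: fluorescence ratio normalized to % inhibition between controls; benchmarks: full-block control isoproterenol-only wells, zero-block control NPY plus isoproterenol wells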
PGE2 EP2 inh – inhibitors of human EP2 prostaglandin E2 receptor. AID 1422. C6 glioma cells expressing human EP2, cAMP TR-FRET; cells stimulated with saturating PGE2. actives 0.52% (n = 260,000). P43116. inhibition, % at 25 µM;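 active = percent inhibition above 40 after rounding to a whole number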;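 note: rat C6 glioma host cells with rolipram phosphodiesterase inhibitor present; the protocol text gives 20 µM as final concentration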
NPY-Y1 PAM-ag – potentiators or agonists of human neuropeptide Y receptor Y1; P25929; actives 0.37% (n = 220,000); activation, % at 3.6 µM; AID 1304; NPY-Y1 expressing cells, potentiator/agonist activation; in the data active = activation above about 33%, passing the limit was not always enough;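 note: cells stimulated with NPY at EC10 then isoproterenol at EC100; 0% = low agonist plus stimulus and 100% = saturating agonist plus stimulus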
NPY Y2 blocker – antagonists of human neuropeptide Y receptor Y2; actives 0.99% (n = 140,000); NPY-Y2 expressing cells, antagonist mode; inhibition, % at 2.7 µM; AID 793; P49146; in the data active = inhibition above about 17%;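 note: 0% = vehicle with agonist challenge and 100% = reference antagonist with challenge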
NPY-Y1 pot conf – confirmation of human NPY-Y1 receptor potentiators or agonists | shares compounds with NPY-Y1 PAM-ag | AID 1546 | actives 20% (n = 280) | cell-based NPY-Y1 potentiator/agonist assay | activation, % at 3.6 µM; in the data active = activation above about 45%;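 note: cells challenged with NPY at its EC10 plus isoproterenol stimulus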
NPY-Y2 counter – potentiates or activates NPY-Y2, counter-screen for NPY-Y1 hits; shares compounds with NPY-Y1 PAM-ag; HEK293-CNG cells, membrane-potential fluorescence (FLIPR), 1536-well; activation, % at 3.6 µM; actives 20% (n = 280); AID 1649
NPY-Y1 ag – activates human NPY-Y1, counter-screen for NPY-Y1 potentiators; actives 50% (n = 280); HEK293 Y1-CNGC, membrane potential fluorescence, agonist mode; shares compounds with NPY-Y1 PAM-ag; activation, % at 3.6 µM;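 active = percent activation above the mean of DMSO-only control wells plus 3 SD of those wells, cut at about 18% in these data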;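 note: cells challenged with isoproterenol plus Ro 20-1724 with no NPY in test wells; Y1 agonism lowers isoproterenol-driven cAMP and reduces probe fluorescence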
NPY-Y2 agonist – human NPY-Y2 agonism as NPY-Y1 counter-screen; shares compounds with NPY-Y1 PAM-ag; HEK293 Y2-CNGC, membrane potential fluorescence, agonist mode; activation, % at 3.6 µM; actives 67% (n = 280); AID 1698;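 active = activation above the solvent-only control wells' mean plus 3 SD, cut at about 11% in these data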;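 note: 0% = DMSO with isoproterenol and 100% = 40 nM NPY maximal response; agonism lowers cAMP so well fluorescence drops in active wells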
CNGC counter – blocks cyclic nucleotide gated channel in NPY-Y1 counter-screen; inhibition, % at 3.6 µM; HEK293-CNG parental, isoproterenol cAMP, membrane potential fluorescence; shares compounds with NPY-Y1 PAM-ag; actives 42% (n = 280);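 active = inhibition above the mean of stimulated solvent-only control wells plus 3 SD, cut at about 22% in these data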;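 note: 0% = isoproterenol-stimulated DMSO wells and 100% = unstimulated DMSO wells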
NPY-Y2 pot conf – human NPY-Y2 potentiation or agonism, confirmation; shares compounds with NPY2 pot ag; cell-based NPY-Y2 potentiator/agonist assay; activation, % at 3.6 µM; actives 20% (n = 450)
NPY-Y1 potentiator – potentiates or activates NPY-Y1, counter-screen for NPY-Y2 hits. activation, % at 3.6 µM. actives 20% (n = 450). Y1 HEK293-CNG cells, membrane potential fluorescence. shares compounds with NPY2 pot ag; in the data active = activation above about 45%;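 note: cells stimulated with submaximal NPY then isoproterenol with phosphodiesterase inhibitor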
NPY-Y1 ag 2 – activates human NPY-Y1, counter-screen for NPY-Y2 potentiators | shares compounds with NPY2 pot ag | HEK293 Y1-CNGC, membrane potential fluorescence, agonism | activation, % at 3.6 µM | actives 37% (n = 450);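 active = activation above the mean of DMSO-only control wells plus 3 SD, cut at about 18% in these data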;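 note: cells stimulated with 1 µM isoproterenol plus the PDE inhibitor Ro 20-1724; 0% = isoproterenol with DMSO and no NPY and 100% = 40 nM NPY; Y1 agonists lower the membrane potential dye signal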
CNGC inhibitor – counter-screen for NPY-Y2 potentiators: inhibitors of CNG channel activity; HEK293-CNG parental, isoproterenol cAMP, membrane potential fluorescence; inhibition, % at 3.6 µM; actives 32% (n = 450); shares compounds with NPY2 pot ag;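 active = inhibition above the control-well mean plus 3 SD of those wells, cut at about 22% in these data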;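 note: 0% = DMSO with isoproterenol and 100% = DMSO without isoproterenol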
Y2 agonist ctr – activates human NPY-Y2 receptor in potentiator counter-screen; shares compounds with NPY2 pot ag; HEK293 Y2/CNGC cells, membrane potential fluorescence, agonist mode; activation, % at 3.6 µM; actives 56% (n = 450);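 active = activation above the mean of solvent-only control wells plus 3 SD, cut at about 10% in these data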;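 note: cells stimulated by isoproterenol with no NPY added so direct agonism is tested; 0% = DMSO with isoproterenol alone and 100% = NPY at EC100 plus isoproterenol; agonism lowers probe fluorescence through less cAMP and CNG channel opening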
Numbers without * were called inactive; . = no result shown. Cut-off read from the data, not from the text of the source, unless noted: active = activation above about 33%; inactive = the rest.

SMILES | EP2 mod | NPY2 pot ag | NPY-Y1 antag | PGE2 EP2 inh | NPY-Y1 PAM-ag | NPY Y2 blocker | NPY-Y2 pot conf | NPY-Y1 potentiator | NPY-Y1 ag 2 | CNGC inhibitor | Y2 agonist ctr | others
CCn1c(N2CCC(C(=O)NC3CCc4ccccc43)CC2)nc2ccccc21 (centres undefined) | -49 | . | . | 7 | . | . | . | . | . | . | .
N=c1n(CCN2CCOCC2)c2ccccc2n1CC(N)=O | -4 | . | . | 5 | . | . | . | . | . | . | .
N#Cc1c(-c2ccc(F)cc2)cc(-c2ccccc2)nc1SCC(=O)NCC(=O)O | -17 | 71* | . | 0 | 15 | . | -7 | -2 | -5 | -11 | 2
CCCNC[C@H](O)COc1ccccc1C(=O)CCc1ccccc1 | 14 | . | . | 12 | . | . | . | . | . | . | .
CCOC(=O)C1=C(Cn2cnc3ccccc32)NC(=O)NC1c1cc(C)ccc1C (centres undefined) | 3 | 33* | 1 | 8 | 11 | 8 | 20 | 23 | 20* | 23* | 23*
CC(C)C(O)(C#CCN1CCCC1)c1ccccc1 (centres undefined) | -20 | 102* | 4 | 11 | 5 | 0 | -6 | -11 | -6 | -4 | 1
CC(=O)Nc1ccc(S(=O)(=O)NCCSCc2c(Cl)cccc2Cl)cc1 | -33 | 36* | -3 | 5 | 3 | 0 | -1 | -4 | -11 | -4 | -3
CCCn1c(SCC(=O)Nc2ccc(OC)cc2)nnc1-c1cccnc1 | 3 | . | . | 0 | . | . | . | . | . | . | .
O=C(O)C1C2C=CC3(CN(c4ccccc4Cl)C(=O)C13)O2 (centres undefined) | 3 | . | . | 14 | . | . | . | . | . | . | .
CCNC(=O)c1cc2c(=O)n3ccccc3nc2n(CCCOC)c1=N | 5 | . | . | 9 | . | . | . | . | . | . | .
CC(=O)C(=Nc1ccc(Cl)cc1Cl)NNc1cccc(Cl)c1 | -45 | 33* | -7 | 11 | 39 | -9 | 16 | 8 | 7 | 9 | 28*
COc1ccc(C2Nc3ccccc3C(=O)N2Cc2ccco2)cc1COc1ccc(NC(C)=O)cc1 (centres undefined) | 34 | -12 | 3 | 11 | -12 | 3 | . | . | . | . | .
OC(CNCCc1ccccc1)COc1ccc(OCC(O)CNCCc2ccccc2)cc1 (centres undefined) | -52 | 1 | . | 14 | -6 | . | . | . | . | . | .
Cc1ccc2nc(N(CCN(C)C)C(=O)/C=C/c3cccs3)sc2c1 | 11 | 52* | 6 | 12 | 17 | 5 | 91* | 107* | 89* | 86* | 97*
Cc1cccc(N(C(=O)c2nsc(Cl)c2Cl)C(C(=O)NC2CCCC2)c2ccc(O)cc2)c1 (centres undefined) | 43 | 7 | -1 | 14 | -16 | 3 | . | . | . | . | .
Cc1ccc(C(=O)N2CC3(C)CN(C(=O)c4ccc(C)cc4)CC(C)(C2)C3=O)cc1 | -19 | 30* | 2 | 2 | 14 | 0 | -2 | 0 | 0 | -3 | -6
OC1(c2ccc(OC(F)F)cc2)CSC(=Nc2cccnc2)N1Cc1ccco1 (centres undefined) | -1 | 35* | -4 | 13 | 29 | . | 13 | 22 | 9 | 9 | 13*
CCN(Cc1ccccc1)C(c1cc2cc(OC)c(OC)cc2[nH]c1=O)c1nnnn1C1CCCC1 (centres undefined) | 20 | . | . | 13 | . | . | . | . | . | . | .
COc1cccc(NC(=O)c2ccc(NCCCN3CC(C)CC(C)C3)c([N+](=O)[O-])c2)c1 (centres undefined) | -59 | 16 | -1 | 6 | 38* | . | . | . | . | . | . | NPY-Y1 pot conf=43;NPY-Y2 counter=26;NPY-Y1 ag=16;NPY-Y2 agonist=14*;CNGC counter=31*
COc1ccc(OC(C)C(=O)Nc2ccccc2C(F)(F)F)cc1 (centres undefined) | 19 | 9 | 0 | 9 | -5 | 0 | . | . | . | . | .
N/C(=N\OC(=O)/C=C/c1ccccc1)c1ccccc1 | -15 | -8 | 6 | -3 | 105* | 9 | . | . | . | . | . | NPY-Y1 pot conf=-13;NPY-Y2 counter=-11;NPY-Y1 ag=-3;NPY-Y2 agonist=-4;CNGC counter=-7
Cc1cc2nc(SCCOC(=O)Nc3cccc(Cl)c3)nc(C)c2cc1C | -5 | -3 | 13 | 6 | -21 | 13 | . | . | . | . | .
O=C1C(Cl)=C(Nc2ccc(O)cc2)C(=O)c2ccccc21 | -39 | 36* | . | 26 | 25 | . | 31 | 37 | 6 | 29* | 33*
Cc1nn(C)c(C)c1-c1cc(C(=O)NC2(c3ccccc3)CCCC2)[nH]n1 | -72 | . | . | 5 | . | . | . | . | . | . | .
c1ccc2c(c1)CCN(C1=Nc3cccc4cccc1c34)C2 | -68 | 33* | -5 | 9 | 38 | . | 64* | 88* | 62* | 62* | 61*
SMILES | EP2 mod | NPY2 pot ag | NPY-Y1 antag | PGE2 EP2 inh | NPY-Y1 PAM-ag | NPY Y2 blocker | NPY-Y2 pot conf | NPY-Y1 potentiator | NPY-Y1 ag 2 | CNGC inhibitor | Y2 agonist ctr | others
Nc1nc(Cl)cc(N2CCC(c3cc(-c4ccc(Cl)cc4)n[nH]3)CC2)n1 | -57 | 33 | -5 | 26 | 55* | -2 | . | . | . | . | . | NPY-Y1 pot conf=15;NPY-Y2 counter=15;NPY-Y1 ag=1;NPY-Y2 agonist=15*;CNGC counter=6
Cc1ccn2c(NC(=O)c3ccco3)c(-c3ccccc3)nc2c1 | 9 | -15 | 0 | 7 | -13 | 0 | . | . | . | . | .
O=C(COc1ccc(S(=O)(=O)NC2CCCCC2)cc1)N1CCN(c2ccc(F)cc2)CC1 | -1 | -19 | -2 | 12 | 6 | 0 | . | . | . | . | .
CCCN1Cc2cccc(C(=O)N3CCN(c4ccccc4)CC3)c2C1=O | 17 | 38* | 2 | 6 | 4 | 3 | -5 | 5 | -15 | -4 | 9
O=C(NCCc1cccc(Cl)c1)c1ccc(Cl)c([N+](=O)[O-])c1 | -21 | 35* | 4 | 10 | 27 | 4 | 20 | 32 | 22* | 27* | 26*
Cc1ccc(S(=O)(=O)Nc2ccc(NC(=O)c3c(F)c(F)c(F)c(F)c3F)cc2)cc1 | -75 | 35* | -5 | 27 | 38 | . | 23 | 35 | 26* | 28* | 24*
